Measurements as given in ChEMBL document CHEMBL1208768, “Synthesis, selective anti-Helicobacter pylori activity, and cytotoxicity of novel N-substituted-2-oxo-2H-1-benzopyran-3-carboxamides” (Bioorg Med Chem Lett, 2010).
Converted amounts (≈) assume the structure as drawn. The source made the active and inactive calls. The calls are words filed in the database; no cut-off is given here.

Experiments:
AGS [1] = experiment: Antiinflammatory activity in human AGS cells assessed as inhibition of IL-8 production at 5 ug/mL after 24 hrs; format: functional, cell-based
Outline: (§1)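 AGS gastric adenocarcinoma cells were grown in F-12K with 10% FBS. They were seeded at 1 × 10⁵/mL for 24 h, preincubated 1 h with compound at 5 or 0.5 µg/mL, then exposed to H. pylori.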

[Candida] sake = Antifungal activity against Candida sake after 24 hrs by broth microdilution method; format: functional; settings: Fermentozyma sake
Outline: (§2)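 Candida isolates from respiratory-tract specimens, tested by NCCLS broth microdilution in Sabouraud dextrose broth. Serial compound dilutions inoculated to 10³/mL, with fungus-only and medium-only controls. Incubated 24 h at 37 °C. MIC was the lowest concentration with complete visible growth inhibition.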

Escherichia coli = experiment: Antibacterial activity against Escherichia coli after 18 to 22 hrs by broth microdilution method; format: functional
Outline: (§3)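 Clinical respiratory-tract isolates from patients, subcultured for purity and identified conventionally. Broth microdilution per NCCLS in Mueller–Hinton II broth; each plate had growth controls (bacteria, no compound) and medium-only controls. Incubation 18–22 h at 35 °C. MIC taken as the lowest concentration giving complete growth inhibition by unaided eye.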

[2] = Cytotoxicity against human EAhy926 cells assessed as cell survival at 5 ug/mL after 24 hrs by trypan blue exclusion assay; format: cell-based, EA.hy 926; settings: read-out: Survival
Outline: (§4)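 EAhy cells in DMEM (high glucose) with 10% FBS, at 1 × 10⁵/mL in exponential growth and 60–70% confluent, were exposed 24 h at 37 °C to compounds from DMSO stocks (final DMSO ≤0.5%). Controls were cells alone or with DMSO, and 1 mM sodium nitroprusside as positive control. Cells were scraped, mixed 1:1 with 0.4% Trypan blue and counted on a hemocytometer by two operators. Result given as % viable cells.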

Helicobacter pylori [3] = experiment: Antibacterial activity against metronidazole-resistant Helicobacter pylori NCTC 11637 after 72 hrs by agar dilution method; format: functional; settings: NCTC 11637, 72 h
Outline: (§5)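 H. pylori clinical isolates (ATCC 43504 control each session) stored at -80 °C and subcultured twice on Columbia agar with 10% horse serum and 0.25% yeast extract. Suspensions of 0.5 McFarland were spotted by Steer's replicator at about 5 × 10⁵ CFU/spot onto agar with twofold compound dilutions. Plates were incubated 72 h at 37 °C in 10% CO₂. MIC was the lowest concentration without visible growth.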

Enterococcus faecalis = experiment: Antibacterial activity against Streptococcus faecalis after 18 to 22 hrs by broth microdilution method; format: functional; outline: as §3
Proteus vulgaris = experiment: Antibacterial activity against Proteus vulgaris after 18 to 22 hrs by broth microdilution method; format: functional; outline: as §3
[4] = Cytotoxicity against human EAhy926 cells assessed as cell survival at 0.05 ug/mL after 24 hrs by trypan blue exclusion assay; format: cell-based, EA.hy 926; settings: read-out: Survival; outline: as §4
Enterobacter = experiment: Antibacterial activity against Enterobacter after 18 to 22 hrs by broth microdilution method; format: functional; outline: as §3
Staphylococcus aureus = experiment: Antibacterial activity against Staphylococcus aureus after 18 to 22 hrs by broth microdilution method; format: functional; outline: as §3
Helicobacter pylori [5] = experiment: Antibacterial activity against metronidazole-resistant Helicobacter pylori isolate 1 after 72 hrs by agar dilution method; format: functional; settings: isolate 1, 72 h; outline: as §5
Klebsiella pneumoniae = experiment: Antibacterial activity against Klebsiella pneumoniae after 18 to 22 hrs by broth microdilution method; format: functional; outline: as §3
[6] = system: Staphylococcus haemolyticus; experiment: Antibacterial activity against Staphylococcus haemolyticus after 18 to 22 hrs by broth microdilution method; format: functional; outline: as §3
Helicobacter pylori [7] = experiment: Antibacterial activity against metronidazole-resistant Helicobacter pylori isolate 8 after 72 hrs by agar dilution method; format: functional; settings: isolate 8, 72 h; outline: as §5
[8] = system: Staphylococcus epidermidis; experiment: Antibacterial activity against Staphylococcus epidermidis after 18 to 22 hrs by broth microdilution method; format: functional; outline: as §3
Helicobacter pylori [9] = experiment: Antibacterial activity against metronidazole-resistant Helicobacter pylori isolate 20 after 72 hrs by agar dilution method; format: functional; settings: isolate 20, 72 h; outline: as §5
Citrobacter freundii = experiment: Antibacterial activity against Citrobacter freundii after 18 to 22 hrs by broth microdilution method; format: functional; outline: as §3
Klebsiella oxytoca = experiment: Antibacterial activity against Klebsiella oxytoca after 18 to 22 hrs by broth microdilution method; format: functional; outline: as §3
Helicobacter pylori [10] = experiment: Antibacterial activity against Helicobacter pylori ATCC 43504 clinical isolates after 72 hrs by agar dilution method; format: functional; settings: ATCC 43504, 72 h
Outline: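 Agar dilution per NCCLS. Twenty clinical strains from duodenal ulcer or gastritis patients, with ATCC 43504 as control in each session, were subcultured twice on Columbia agar plus 10% horse serum and 0.25% yeast extract (72 h, 37 °C, 10% CO₂). Inoculum of 0.5 McFarland in Wilkins Chalgren broth, about 5 × 10⁵ CFU/spot by Steer's replicator. Plates held twofold compound dilutions down to 0.0039 µg/mL and were incubated 72 h at 37 °C, 10% CO₂. MIC was the lowest concentration inhibiting visible growth.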

Pichia kudriavzevii = experiment: Antifungal activity against Candida krusei after 24 hrs by broth microdilution method; format: functional; outline: as §2
AGS (Homo sapiens) = experiment: Cytotoxicity against human AGS cells assessed as cell survival at 50 ug/mL after 24 hrs by MTT assay
Klebsiella aerogenes = experiment: Antibacterial activity against Enterobacter aerogenes after 18 to 22 hrs by broth microdilution method; format: functional; outline: as §3
[11] = Cytotoxicity against human EAhy926 cells assessed as cell survival at 5 ug/mL after 24 hrs by MTT assay; format: cell-based, EA.hy 926; settings: read-out: Survival
[12] = Cytotoxicity against human EAhy926 cells assessed as cell survival at 50 ug/mL after 24 hrs by trypan blue exclusion assay; format: cell-based, EA.hy 926; settings: read-out: Survival; outline: as §4
Candida albicans = experiment: Antifungal activity against Candida albicans after 24 hrs by broth microdilution method; format: functional; outline: as §2
Helicobacter pylori [13] = experiment: Antibacterial activity against metronidazole-resistant Helicobacter pylori isolate 18 after 72 hrs by agar dilution method; format: functional; settings: isolate 18, 72 h; outline: as §5
AGS [14] = experiment: Antiinflammatory activity in human AGS cells assessed as inhibition of IL-8 production at 0.5 ug/mL after 24 hrs; format: functional, cell-based; outline: as §1
[15] = Cytotoxicity against human EAhy926 cells assessed as cell survival at 0.5 ug/mL after 24 hrs by MTT assay; format: cell-based, EA.hy 926; settings: read-out: Survival
[16] = Cytotoxicity against human EAhy926 cells assessed as cell survival at 0.5 ug/mL after 24 hrs by trypan blue exclusion assay; format: cell-based, EA.hy 926; settings: read-out: Survival; outline: as §4
Staphylococcus hominis = experiment: Antibacterial activity against Staphylococcus hominis after 18 to 22 hrs by broth microdilution method; format: functional; outline: as §3

Row | SMILES | inhibition (AGS [1]) | MIC ([Candida] sake) [mg/L] | MIC (Escherichia coli) [mg/L] | viability at 24 h, 5 ug/mL [2] [%] | MIC (Helicobacter pylori [3]) [mg/L] | MIC (Enterococcus faecalis) [mg/L] | MIC (Proteus vulgaris) [mg/L] | viability at 24 h, 0.05 ug/mL [4] [%] | MIC (Enterobacter) [mg/L] | MIC (Staphylococcus aureus) [mg/L] | MIC (Helicobacter pylori [5]) [mg/L] | MIC (Klebsiella pneumoniae) [mg/L] | MIC [6] [mg/L] | MIC (Helicobacter pylori [7]) [mg/L] | MIC [8] [mg/L] | MIC (Helicobacter pylori [9]) [mg/L] | MIC (Citrobacter freundii) [mg/L] | MIC (Klebsiella oxytoca) [mg/L] | MIC50 (Helicobacter pylori [10]) [mg/L] | MIC90 (Helicobacter pylori [10]) [mg/L] | also measured
1 | CCOC(=O)c1ccc(NC(=O)c2cc3cc(O)ccc3oc2=O)cc1 | inactive | > 128 | > 128 | 80 | 8 (≈ 22.6 µM) | > 128 | > 128 | 93 | > 128 | > 128 | 4 (≈ 11.3 µM) | > 128 | > 128 | 2 (≈ 5.66 µM) | > 128 | 2 (≈ 5.66 µM) | > 128 | > 128 | 4 (≈ 11.3 µM) | 8 (≈ 22.6 µM) | MIC (Pichia kudriavzevii): > 128 mg/L; viability at 24 h, 50 ug/mL (AGS (Homo sapiens)): 82%; MIC (Klebsiella aerogenes): > 128 mg/L; viability at 24 h, 5 ug/mL [11]: 99%; viability at 24 h, 50 ug/mL [12]: 77%; MIC (Candida albicans): > 128 mg/L; MIC (Helicobacter pylori [13]): 8 mg/L (≈ 22.6 µM); inhibition (AGS [14]): inactive; viability at 24 h, 0.5 ug/mL [15]: 99%; viability at 24 h, 0.5 ug/mL [16]: 83%; MIC (Staphylococcus hominis): > 128 mg/L
2 | CCOC(=O)c1ccc(NC(=O)c2cc3cc(C)ccc3oc2=O)cc1 | inactive | > 128 | > 128 | 59 | 4 (≈ 11.4 µM) | > 128 | > 128 | 80 | > 128 | > 128 | 8 (≈ 22.8 µM) | > 128 | > 128 | 8 (≈ 22.8 µM) | > 128 | 2 (≈ 5.69 µM) | > 128 | > 128 | 4 (≈ 11.4 µM) | 8 (≈ 22.8 µM) | MIC (Pichia kudriavzevii): > 128 mg/L; viability at 24 h, 50 ug/mL (AGS (Homo sapiens)): 63%; MIC (Klebsiella aerogenes): > 128 mg/L; viability at 24 h, 5 ug/mL [11]: 81%; viability at 24 h, 50 ug/mL [12]: 14%; MIC (Candida albicans): > 128 mg/L; MIC (Helicobacter pylori [13]): 2 mg/L (≈ 5.69 µM); inhibition (AGS [14]): inactive; viability at 24 h, 0.5 ug/mL [15]: 99%; viability at 24 h, 0.5 ug/mL [16]: 77%; MIC (Staphylococcus hominis): > 128 mg/L
3 | CCOC(=O)c1ccc(NC(=O)c2cc3cc(Br)cc(Cl)c3oc2=O)cc1 | inactive | > 128 | > 128 | 71 | 16 (≈ 35.5 µM) | > 128 | > 128 | 94 | > 128 | > 128 | 8 (≈ 17.8 µM) | > 128 | > 128 | 4 (≈ 8.88 µM) | > 128 | 8 (≈ 17.8 µM) | > 128 | > 128 | 8 (≈ 17.8 µM) | 16 (≈ 35.5 µM) | MIC (Pichia kudriavzevii): > 128 mg/L; viability at 24 h, 50 ug/mL (AGS (Homo sapiens)): 64%; MIC (Klebsiella aerogenes): > 128 mg/L; viability at 24 h, 5 ug/mL [11]: 75%; viability at 24 h, 50 ug/mL [12]: 58%; MIC (Candida albicans): > 128 mg/L; MIC (Helicobacter pylori [13]): 8 mg/L (≈ 17.8 µM); inhibition (AGS [14]): inactive; viability at 24 h, 0.5 ug/mL [15]: 98%; viability at 24 h, 0.5 ug/mL [16]: 86%; MIC (Staphylococcus hominis): > 128 mg/L
4 | COc1ccc2oc(=O)c(C(=O)Nc3ccc(C(=O)O)cc3)cc2c1 | inactive | > 128 | > 128 | 69 | 4 (≈ 11.8 µM) | > 128 | > 128 | 85 | > 128 | > 128 | 8 (≈ 23.6 µM) | > 128 | > 128 | 4 (≈ 11.8 µM) | > 128 | 4 (≈ 11.8 µM) | > 128 | > 128 | 4 (≈ 11.8 µM) | 8 (≈ 23.6 µM) | MIC (Pichia kudriavzevii): > 128 mg/L; MIC (Klebsiella aerogenes): > 128 mg/L; viability at 24 h, 5 ug/mL [11]: 99%; viability at 24 h, 50 ug/mL [12]: 62%; MIC (Candida albicans): > 128 mg/L; MIC (Helicobacter pylori [13]): 4 mg/L (≈ 11.8 µM); inhibition (AGS [14]): inactive; viability at 24 h, 0.5 ug/mL [15]: 99%; MIC (Staphylococcus hominis): > 128 mg/L
